# According to ChEMBL document CHEMBL1154249, “Semisynthesis and biological evaluation of abietane-type diterpenes. Revision of the structure of rosmaquinone” (J Nat Prod, 2009):
# Assays:
# Staphylococcus aureus = assay: Antibacterial activity against Staphylococcus aureus ATCC 6538 after 24 hrs by broth dilution assay; assay type: functional; details: Staphylococcus aureus, ATCC 6538, 24 h; read-out: MIC
# [1] = tested on: Staphylococcus epidermidis; assay: Antibacterial activity against Staphylococcus epidermidis ATCC 14990 after 24 hrs by broth dilution assay; assay type: functional; details: Staphylococcus epidermidis, ATCC 14990, 24 h; read-out: MIC
# How it was run: (§1)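 Microdilution in nutrient broth at 37 °C, about (1-5) × 10^5 cfu/mL inoculum, compounds in DMSO (≤1% v/v, matched DMSO controls), in triplicate. Growth followed by OD550. Wells without visible growth after 24 h on a rotary shaker were subcultured in duplicate onto nutrient agar and colonies counted after overnight incubation. MIC is the lowest concentration inhibiting growth at 24 h.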
# Bacillus subtilis = assay: Antibacterial activity against Bacillus subtilis ATCC 6051 after 24 hrs by broth dilution assay; assay type: functional; details: Bacillus subtilis, ATCC 6051, 24 h; read-out: MIC
# Bacillus cereus = assay: Antibacterial activity against Bacillus cereus ATCC 21772 after 24 hrs by broth dilution assay; assay type: functional; details: Bacillus cereus, ATCC 21772, 24 h
# Candida albicans = assay: Antibacterial activity against Candida albicans CECT 170 after 24 hrs by broth dilution assay; assay type: functional; details: CECT 1039, 24 h, in the assay text read “CECT 1039” for “CECT 170”
# How it was run: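 Yeast grown in Sabouraud liquid medium at 37 °C. Microdilution in triplicate, about (1-5) × 10^5 cfu/mL, DMSO ≤1% v/v with matched controls. OD550 followed. Clear wells at 24 h were plated in duplicate on Sabouraud agar and counted after overnight incubation. MIC is the lowest concentration inhibiting growth.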
# Enterococcus faecalis = assay: Antibacterial activity against Enterococcus faecalis ATCC 29212 after 24 hrs by broth dilution assay; assay type: functional; details: ATCC 29212, 24 h
# How it was run: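 Microdilution in brain heart infusion broth, shaken at 37 °C, about (1-5) × 10^5 cfu/mL start, DMSO ≤1% v/v with matched controls, in triplicate. OD550 read. Clear wells at 24 h were subcultured in duplicate onto brain heart infusion agar and counted after overnight incubation. MIC is the lowest concentration giving growth inhibition.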
# [2] = tested on: Mycolicibacterium smegmatis; assay: Antibacterial activity against Mycobacterium smegmatis ATCC 19420 after 48 hrs by broth dilution assay; assay type: functional; details: ATCC 19420, 48 h
# How it was run: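 Brain heart infusion broth with 0.06% Tween 80, 37 °C on a rotary shaker, inoculum about (1-5) × 10^5 cfu/mL, DMSO ≤1% v/v with matched controls, in triplicate. OD550 monitored.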
# Escherichia coli = assay: Antibacterial activity against Escherichia coli ATCC 9637 after 24 hrs by broth dilution assay; assay type: functional; details: ATCC 9637, 24 h; how it was run: as §1
# Proteus mirabilis = assay: Antibacterial activity against Proteus mirabilis CECT 170 after 24 hrs by broth dilution assay; assay type: functional; details: CECT 170, 24 h; how it was run: as §1
# Pseudomonas aeruginosa = assay: Antibacterial activity against Pseudomonas aeruginosa AK958 after 24 hrs by broth dilution assay; assay type: functional; details: AK958, 24 h; how it was run: as §1
# Salmonella = assay: Antibacterial activity against Salmonella CECT 4569 after 24 hrs by broth dilution assay; assay type: functional; details: CECT 4569, 24 h; how it was run: as §1
# HeLa [3] = assay: Cytotoxicity against human HeLa cells at lag phase of growth after 48 hrs by MTT assay; assay type: functional, cell-based
# How it was run: (§2)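 Monolayers grown in DMEM with 5% fetal calf serum and penicillin-streptomycin at 37 °C, 5% CO2. 2×10^4 cells/well in lag or log phase were exposed for 48 h to a concentration series of compounds predissolved in DMSO. MTT formazan was dissolved in DMSO and read at 550 nm. IC50 taken from the curve; three independent experiments.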
# HeLa [4] = assay: Cytotoxicity against human HeLa cells at exponential phase of growth after 48 hrs by MTT assay; assay type: functional, cell-based; how it was run: as §2
# HEp-2 [5] = assay: Cytotoxicity against human Hep2 cells at lag phase of growth after 48 hrs by MTT assay; assay type: functional, cell-based; how it was run: as §2
# HEp-2 [6] = assay: Cytotoxicity against human Hep2 cells at exponential phase of growth after 48 hrs by MTT assay; assay type: functional, cell-based; how it was run: as §2
# A549 [7] = assay: Cytotoxicity against human A549 cells at lag phase of growth after 48 hrs by MTT assay; assay type: functional, cell-based; how it was run: as §2
# A549 [8] = assay: Cytotoxicity against human A549 cells at exponential phase of growth after 48 hrs by MTT assay; assay type: functional, cell-based; how it was run: as §2
# MCF7 [9] = assay: Cytotoxicity against human MCF7 cells at lag phase of growth after 48 hrs by MTT assay; assay type: functional, cell-based; how it was run: as §2
# MCF7 [10] = assay: Cytotoxicity against human […] cells at exponential phase of growth after 48 hrs by MTT assay; assay type: functional, cell-based; how it was run: as §2
# Vero [11] = assay: Cytotoxicity against african green monkey Vero cells at lag phase of growth after 48 hrs by MTT assay; assay type: cell-based, Chlorocebus sabaeus; how it was run: as §2
# Vero [12] = assay: Cytotoxicity against african green monkey Vero cells at exponential phase of growth after 48 hrs by MTT assay; assay type: cell-based, Chlorocebus sabaeus; how it was run: as §2
# [13] = Homo sapiens, HeLa, 48 h, read-out: IC50
# [14] = Homo sapiens, A549, 48 h, read-out: IC50
# [15] = Homo sapiens, MCF7, 48 h, read-out: IC50
# [16] = Chlorocebus sabaeus, Vero, 48 h, read-out: IC50
# [17] = Homo sapiens, HEp-2, 48 h, read-out: IC50
Compound,MIC (Staphylococcus aureus) [µg/mL],MIC [1] [µg/mL],MIC (Bacillus subtilis) [µg/mL],MIC (Bacillus cereus) [µg/mL],MIC (Candida albicans) [µg/mL],MIC (Enterococcus faecalis) [µg/mL],MIC [2] [µg/mL],MIC (Escherichia coli) [µg/mL],MIC (Proteus mirabilis) [µg/mL],MIC (Pseudomonas aeruginosa) [µg/mL],MIC (Salmonella) [µg/mL],IC50 (HeLa [3]; [13]) [µM],IC50 (HeLa [4]; [13]) [µM],IC50 (A549 [7]; [14]) [µM],IC50 (A549 [8]; [14]) [µM],IC50 (MCF7 [9]; [15]) [µM],IC50 (MCF7 [10]; [15]) [µM],IC50 (Vero [11]; [16]) [µM],IC50 (Vero [12]; [16]) [µM],also measured
CC(C)c1cc2c(c(O)c1O)[C@@]13CCCC(C)(C)[C@@H]1[C@H](OC3=O)[C@@H]2OCc1ccccc1,> 40,> 40,20,10,> 40,> 40,> 40,> 40,> 40,> 40,> 40,–,–,–,–,–,–,–,–,IC50 (HeLa [3]; hela): Not Active; IC50 (HeLa [4]; hela): Not Active; IC50 (HEp-2 [5]; hep-2): Not Active; IC50 (HEp-2 [6]; hep-2): Not Active; IC50 (A549 [7]; a549): Not Active; IC50 (A549 [8]; a549): Not Active; IC50 (MCF7 [9]; mcf7): Not Active; IC50 (MCF7 [10]; mcf7): Not Active; IC50 (Vero [11]; vero): Not Active; IC50 (Vero [12]; vero): Not Active
CO[C@@H]1c2cc(C(C)C)c(O)c(O)c2[C@@]23CCCC(C)(C)[C@@H]2[C@@H]1OC3=O,> 40,20,20,20,> 40,> 40,> 40,> 40,> 40,> 40,> 40,40.8,> 60,35.6,50.8,23.3,41.1,36.7,33.9,–
CO[C@H]1c2cc(C(C)C)c(O)c(O)c2[C@@]23CCCC(C)(C)[C@@H]2[C@@H]1OC3=O,> 40,20,> 40,20,> 40,> 40,> 40,> 40,> 40,> 40,> 40,42.2,> 60,42.5,> 60,37.5,55.6,42.2,47.2,–
CC(C)c1cc2c(c(O)c1O)[C@@]13CCCC(C)(C)[C@@H]1C[C@@H]2OC3=O [CARNOSOL],25,5,4,5,20,> 40,> 40,> 40,> 40,> 40,> 40,43.9,> 60,> 60,47,40.9,44.5,> 60,51.5,–
CC(C)c1cc2c(c(O)c1O)[C@@]13CCCC(C)(C)[C@@H]1[C@@H](O)[C@@H]2OC3=O [ISOROSMANOL],40,20,30,20,> 40,> 40,> 40,> 40,> 40,> 40,> 40,> 60,> 60,> 60,46,54.3,36.1,> 60,> 60,–
CC(C)c1cc2c(c(O)c1O)[C@@]13CCCC(C)(C)[C@@H]1[C@H](OC3=O)[C@H]2O [ROSMANOL],20,10,10,20,> 40,> 40,–,> 40,> 40,> 40,> 40,20.2,51.4,43.4,27.7,17.1,15.3,19.9,36.4,–
CO[C@H]1C2=C(C(=O)C(=O)C(C(C)C)=C2)[C@@]23CCCC(C)(C)[C@@H]2[C@@H]1OC3=O [ROSMAQUINONE B],40,> 40,20,20,> 40,> 40,> 40,> 40,> 40,> 40,> 40,36,33.8,> 60,25.4,43.3,22.1,> 60,> 60,IC50 (HEp-2 [5]; [17]): 42.5 µM; IC50 (HEp-2 [6]; [17]): > 60 µM
CC(C)C1=CC2=C(C(=O)C1=O)[C@@]13CCCC(C)(C)[C@@H]1[C@H](OC3=O)[C@H]2O [ROSMAQUINONE],20,40,8,10,> 40,> 40,> 40,> 40,> 40,> 40,> 40,> 60,> 60,> 60,28.8,39.5,> 60,> 60,> 60,–
